# Only a selection was taken, and hits are over-represented in it overall.
# T cruzi inh: blocks replication of Trypanosoma cruzi; hit rate 1.4% among 300,000; T. cruzi beta-gal in NIH3T3, luminescence, 90 h; inhibition, % (no concentration beside the values);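 active = mean inhibition across valid replicates above about 55%, limit read from the data; inconclusive = mean below that limit but half or more replicates reach it; inactive = mean below it, under half of replicates reach it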;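 also: signal also drops with host cell toxicity which is not excluded here; 0% = plate median of DMSO wells and 100% = zero luminescence signal; higher percent means less beta-gal luminescence so fewer parasites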
#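 System: NIH/3T3 fibroblasts plus reporter T. cruzi. Medium: DMEM plus 2% FBS. Probe or stimulus: 5000 reporter trypomastigotes per well. Compound: single 50 nL compound addition per well in DMSO. Incubation: co-culture of at least 90 h after 3 h attachment. Detection: GalScreen β-gal luminescence, detergent lysis, 60 min. Evaluation: parasite load inhibition, %.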
# L major viab: Leishmania major promastigote growth inhibition; Leishmania major promastigotes, resazurin fluorescence viability; inhibition, % at 10 µM; hit rate 9% among 200,000; in the data active = inhibition above about 50%;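 also: promastigotes grown with compound for 44 hours at 28 °C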
# HSF1 inh: HSF1 inhibition; activity change, negative = inhibition, % at 7.5 µM (by protocol); hit rate 0.77% among 300,000; NIH3T3-HGL HSE-luciferase, MG132-induced, luminescence 8 h; stronger effect = lower value; AID 2098;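 active = more than half of replicate wells show activity change below -50%, luminescence cut by over half; inconclusive = some wells, but at most half, below -50%; inactive = no replicate well below -50%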;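 also: luciferase reports HSF-1 transcriptional activity via heat shock element; 0% = median of DMSO wells and -100% = zero luminescence signal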
# HSF1 activator: increases HSF-1 driven luciferase reporter signal | activation, % at 9 µM | hit rate 1.7% among 300,000 | NIH3T3-HGL HSF-1 luciferase reporter, MG132, 8 h; 100% = twice DMSO control signal;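 active = mean replicate activation of at least 50% with a set share of replicates each reaching 50%; inconclusive = only one of those two conditions met; inactive = mean below 50% and too few replicates reaching it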;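 also: 0% = median of the neutral control wells and 100% = twice that signal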
# Hsp70 act: transcriptional activators of Hsp70; activation, % at 10 µM; hit rate 0.04% among 200,000; HeLa Hsp70 promoter luciferase reporter, luminescence; scaled: vehicle 0, proteasome-inhibitor control 100%;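 active = activation above the mean across all tested compounds plus 3 SD, cutoff set per campaign, cut at about 5.5% in these data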;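 also: 100% = MG132 at 30 µM as the positive control and 0% = DMSO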
# * marks the source's active call; other numbers are inactive results; ? = inconclusive; · = no result given.
SMILES,T cruzi inh,L major viab,HSF1 inh,HSF1 activator,Hsp70 act
NCCNc1ccc([N+](=O)[O-])c2cccnc12,?,3,2,5,0
Fc1ccc(C(OCCN2CCN(CCCc3ccccc3)CC2)c2ccc(F)cc2)cc1,36,·,4,0,·
CC1(C)C2CC=C(CN3CCOCC3)C1C2 (stereo unspecified),5,64*,-7,-9,0
O=C1NC(=O)C(=Cc2ccc(OCC(=O)N3CCOCC3)cc2)C(=O)N1,0,54*,-7,-11,0
CCCCC(=O)N/N=C/c1c(O)n(C2CC2)c(=S)[nH]c1=O,-13,98*,-8,-1,0
CC(=O)Nc1ccccc1C(=O)OCc1ccc(F)cc1,7,0,2,21,0
O=C(CSC1c2ccccc2-c2ccccc21)N/N=C/c1ccccc1O,60*,100*,2,10,-1
CC1CCC(C(C)C)C(OC(=O)COC(=O)c2ccccc2N)C1 (stereo unspecified),-1,55*,3,7,0
Clc1ccc(NC2=NCCCS2)cc1Cl,55*,·,8,12,·
CN1CCc2nc3sc(C#N)c(N)c3c(-c3cccs3)c2C1,67*,9,-4,-4,0
c1cc2c(cc1CCNC1C3CC4CC(C3)CC1C4)OCO2 (stereo unspecified),18,86*,0,12,0
O=P(C(c1ccc2c(c1)OCO2)N1CCOCC1)(N1CCOCC1)N1CCOCC1 (stereo unspecified),-1,-1,5,-8,0
CCn1c(O)c(/C=N/NC(=O)c2ccncc2)c(=O)[nH]c1=S,-13,99*,3,-6,0
COc1ccc(CN2CCN(C(=O)COc3cccc(C)c3)CC2)c(OC)c1,-6,62*,4,0,0
COc1ccc(OC)c(CN2CCN(C(=O)COc3cccc(C)c3)CC2)c1,-4,2,1,-8,0
C=CCC1C(=O)NC(=S)NC1=O,-6,7,0,-15,0
Cc1nn(C2CCOC(C)(C)C2)c2c1C(c1ccc3c(c1)OCO3)SCC(=O)N2 (stereo unspecified),-6,1,-1,19,0
CC1(C)C2([N+](=O)[O-])CN3CN(C2)CC1([N+](=O)[O-])C3,-11,-5,-2,-14,0
Cc1nc2ccccc2c(=O)n1-c1cc([N+](=O)[O-])cc([N+](=O)[O-])c1,55*,·,-1,9,·
CN1CCN(c2nc3ccccc3c(=O)n2-c2ccccc2)CC1,16,-9,-2,9,0
CCOC(=O)c1c(C)n(Cc2ccc3c(c2)OCO3)c2ccc(O)cc12,-5,4,40,62*,0
c1ccc2c(CN3CCOCC3)c[nH]c2c1,2,·,-1,-3,·
O=C(c1ccc2c3c(cccc13)CC2)C1CCCN(Cc2ncc[nH]2)C1 (stereo unspecified),16,48,-4,0,0
C/C(=N\N1CCN(C)CC1)c1c(O)n(Cc2ccccc2)c(=O)[nH]c1=O,-22,-8,14,23,-1
Cc1ccc(CN2C(=O)NC(=O)C3(Cc4c(nc5ccccn5c4=O)N4CCCCCC43)C2=O)cc1 (stereo unspecified),16,85*,33,?,0
SMILES,T cruzi inh,L major viab,HSF1 inh,HSF1 activator,Hsp70 act
COc1ccc(N2CCN(C(CNC(=O)Oc3ccccc3)c3cccnc3)CC2)cc1 (stereo unspecified),62*,92*,3,18,0
c1ccc2c(CCNCc3ccc4c(c3)OCO4)c[nH]c2c1,22,77*,-1,0,0
CCC(=NCc1cccnc1)c1c(O)n(-c2ccc(Cl)cc2)c(=O)[nH]c1=O,1,·,3,6,·
COc1ccccc1CN1CCN(C(=O)COc2ccc3ccccc3c2)CC1,23,·,-2,-12,·
CCN(CCNc1ccc([N+](=O)[O-])c2cccnc12)S(=O)(=O)c1ccc(Cl)cc1,35,89*,4,1,0
O=c1c2ccccc2nc(/C=C/c2ccc([N+](=O)[O-])o2)n1-c1ccc(O)cc1,34,99*,-21,-21,1
CCNC(=S)N(C)CCc1cc2c(c(OC)c1C=C1C(=O)N(C)C(=O)N(C)C1=O)OCO2,-6,·,-85*,-88,·
CCCNC(=O)N1CCC2(CC1)OCCO2,-11,-5,-3,-15,0
CCN1C(=O)C(=Cc2cc(C)n(C3CC3)c2C)C(=O)N(CC)C1=S,-22,-2,-5,-3,0
CN1CCN(c2ncnc3c2cnn3C)CC1,-21,·,1,-8,·
CN1c2ccc([N+](=O)[O-])cc2CC2(C(=O)NC(=O)NC2=O)C1c1ccccc1 (stereo unspecified),0,4,9,21,0
CN1CCc2cc(O)cc3c2[C@H]1Cc1ccc(O)c(O)c1-3,-11,·,74,78*,·
CCC(C)C(=O)N[C@@H](c1ccccc1)[C@@H](O)C(=O)O[C@H]1C[C@@]2(O)[C@@H](OC(=O)c3ccccc3)C3[C@](C)(C(=O)[C@H](OC(C)=O)C(=C1C)C2(C)C)[C@@H](O)C[C@H]1OC[C@@]31OC(C)=O (stereo partly specified),57*,·,-4,-20,·
COc1ccc(-n2c(C)cc(C(=O)C[N+]34CCN(CC3)CC4)c2C)cc1,-14,-3,-8,2,0
COc1ccc(N=Cc2c(O)n(Cc3ccccc3)c(=S)[nH]c2=O)c(OC)c1,7,·,63,117*,·
COc1ccc2[nH]cc(CCN(C)C)c2c1,-8,-2,-1,-16,0
Cc1ccc(OCC(=O)N2CCN(Cc3ccc4c(c3)OCO4)CC2)cc1C,13,89*,-2,3,0
CCCCCCN1CCN(c2ccc(Cl)cc2)CC1,10,82*,-1,3,0
CCc1ccccc1N1C(=O)NC(=O)/C(=C\c2cc(C)n(C)c2C)C1=O,4,54*,-17,-4,0
CCOC(C(=O)OCCCN(CC)CC)(c1ccccc1)c1ccccc1,25,100*,-8,7,0
O=c1[nH]sc2cc(F)ccc12,87*,78*,-22,1,0
CCC(C)n1c(O)c(/C=N/NC(=O)c2ccncc2)c(=O)[nH]c1=S (stereo unspecified),9,100*,-5,8,0
CCc1ccc(CN2CCN(Cc3ccc(SC)cc3)CC2)cc1,70*,89*,-6,-8,1
c1cc(CNCCc2ccc3c(c2)OCO3)ccn1,2,·,0,0,·
CCOCC(=O)NC1CCSC1=O (stereo unspecified),-9,-7,2,15,0
CCCC1(CCC)C(=O)NC(=Nc2ccc(C)cc2)NC1=O,-12,-1,0,-12,0
CCOc1ccc(Br)c(C2(O)CC(C)N(C)CC2C)c1 (stereo unspecified),-2,83*,-5,-8,0
COC(=O)CCCCC1SCC(NC(=O)c2ccccc2)C1Cl (stereo unspecified),-10,-6,4,10,0
O=C(N/N=C/c1c(O)n(Cc2ccc(F)cc2)c(=S)[nH]c1=O)c1ccncc1,-11,·,8,12,·
